Source: ChEMBL document CHEMBL3994650, “New 1,4-dihydro[1,8]naphthyridine derivatives as DNA gyrase inhibitors” (Bioorg Med Chem Lett, 2017)
≈ marks a conversion by molar mass, not a printed value. Calls of active or inactive are those of the source. The rule behind the calls is not given here.

Assays:
[1] = system: Escherichia coli ATCC 25922; assay: Inhibition of Escherichia coli DNA gyrase assessed as inhibition of enzyme-mediated supercoiling of relaxed pHOT1 DNA substrate at […] to […] ug/ml after 30 mins by gel electrophoresis method
Staphylococcus aureus [2] = assay: Antibacterial activity against Staphylococcus aureus ATCC 25923 incubated after 24 hrs by resazurin dye based broth microdilution assay; format: functional; details: ATCC 25923, 24 h
Escherichia coli [3] = assay: Antibacterial activity against Escherichia coli ATCC 35218 incubated after 24 hrs by resazurin dye based broth microdilution assay; format: functional; details: ATCC 35218, 24 h
Escherichia coli [4] = assay: Antibacterial activity against Escherichia coli ATCC 25922 incubated after 24 hrs by resazurin dye based broth microdilution assay; format: functional; details: ATCC 25922, 24 h
Klebsiella pneumoniae = assay: Antibacterial activity against Klebsiella pneumoniae ATCC 700603 incubated after 24 hrs by resazurin dye based broth microdilution assay; format: functional; details: Klebsiella pneumoniae, 700603, 24 h
Enterococcus faecalis [5] = assay: Antibacterial activity against Enterococcus faecalis ATCC 29212 incubated after 24 hrs by resazurin dye based broth microdilution assay; format: functional; details: ATCC 29212, 24 h
Enterococcus faecalis [6] = assay: Antibacterial activity against Enterococcus faecalis ATCC 51299 incubated after 24 hrs by resazurin dye based broth microdilution assay; format: functional; details: ATCC 51299, 24 h
Listeria monocytogenes = assay: Antibacterial activity against Listeria monocytogenes ATCC 7644 incubated after 24 hrs by resazurin dye based broth microdilution assay; format: functional; details: ATCC 7644, 24 h
Pseudomonas aeruginosa = assay: Antibacterial activity against Pseudomonas aeruginosa ATCC 27853 incubated after 24 hrs by resazurin dye based broth microdilution assay; format: functional; details: ATCC 27853, 24 h
Staphylococcus aureus [7] = assay: Antibacterial activity against Staphylococcus aureus ATCC 25923 assessed as decrease in ATP level at […] ug/ml after 24 hrs by BacTiter-Glo reagent based bioluminescence assay; format: functional
NIH3T3 = assay: Cytotoxicity against mouse NIH/3T3 cells assessed as reduction in cell proliferation after 24 hrs by MTT assay; format: cell-based; details: NIH3T3, 24 h
[8] = Selectivity index, ratio of IC50 for mouse NIH/3T3 cells to MIC90 for Klebsiella pneumoniae ATCC 700603; format: toxicity; details: read-out: Selectivity Index
[9] = Selectivity index, ratio of IC50 for mouse NIH/3T3 cells to MIC90 for Listeria monocytogenes ATCC 7644; format: toxicity; details: read-out: Selectivity Index
[10] = system: Escherichia coli ATCC 25922; assay: Inhibition of Escherichia coli DNA gyrase assessed as inhibition of enzyme-mediated supercoiling of relaxed pHOT1 DNA substrate after 30 mins by gel electrophoresis method
Procedure, shortened: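 E. coli DNA gyrase (1 U) was incubated with relaxed pHOT1 DNA substrate (0.25 µg) for 30 min at 37 °C. Compounds were tested at 15.6, 7.8, 3.9 and 1.95 µg/L. Controls were supercoiled DNA, relaxed DNA, relaxed DNA plus gyrase, and 1% DMSO. Supercoiling was read by agarose gel electrophoresis.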

[11] = Selectivity index, ratio of IC50 for mouse NIH/3T3 cells to MIC90 for Pseudomonas aeruginosa ATCC 27853; format: toxicity; details: read-out: Selectivity Index

SMILES | inhibition [1] | MIC90 (Staphylococcus aureus [2]) [µg/mL] | MIC90 (Escherichia coli [3]) [µg/mL] | MIC90 (Escherichia coli [4]) [µg/mL] | MIC90 (Klebsiella pneumoniae) [µg/mL] | MIC90 (Enterococcus faecalis [5]) [µg/mL] | MIC90 (Enterococcus faecalis [6]) [µg/mL] | MIC90 (Listeria monocytogenes) [µg/mL] | MIC90 (Pseudomonas aeruginosa) [µg/mL] | inhibition [10] | Activity (Staphylococcus aureus [7]) | IC50 (NIH3T3) [µg/mL] | selectivity ratio [8] | selectivity ratio [9] | selectivity ratio [11]
O=C(O)c1cn(-c2ccc(F)cc2F)c2nc(Sc3nc4ccccc4s3)c(F)cc2c1=O | – | 15.6 (≈ 32.1 µM) | 31.2 (≈ 64.4 µM) | 31.2 (≈ 64.4 µM) | 31.2 (≈ 64.4 µM) | 31.2 (≈ 64.4 µM) | 62.5 (≈ 129 µM) | 31.2 (≈ 64.4 µM) | 31.2 (≈ 64.4 µM) | – | – | – | – | – | –
CCOC(=O)c1cn(-c2ccc(F)cc2F)c2nc(N3CCN(CCCN(C)C)CC3)c(F)cc2c1=O | – | 62.5 (≈ 121 µM) | 125 (≈ 242 µM) | 125 (≈ 242 µM) | 250 (≈ 483 µM) | 125 (≈ 242 µM) | 62.5 (≈ 121 µM) | 125 (≈ 242 µM) | 125 (≈ 242 µM) | – | – | – | – | – | –
CCOC(=O)c1cn(-c2ccc(F)cc2F)c2nc(Sc3nc4ccccc4s3)c(F)cc2c1=O | – | 62.5 (≈ 122 µM) | 125 (≈ 243 µM) | 125 (≈ 243 µM) | 125 (≈ 243 µM) | 125 (≈ 243 µM) | 125 (≈ 243 µM) | 125 (≈ 243 µM) | 125 (≈ 243 µM) | – | – | – | – | – | –
CCOC(=O)c1cn(-c2ccc(F)cc2F)c2nc(Sc3nc4ccccc4[nH]3)c(F)cc2c1=O | – | 125 (≈ 252 µM) | 125 (≈ 252 µM) | 62.5 (≈ 126 µM) | 125 (≈ 252 µM) | 125 (≈ 252 µM) | 62.5 (≈ 126 µM) | 125 (≈ 252 µM) | 125 (≈ 252 µM) | – | – | – | – | – | –
CCOC(=O)c1cn(-c2ccc(F)cc2F)c2nc(Sc3nc4cc([N+](=O)[O-])ccc4[nH]3)c(F)cc2c1=O | – | 125 (≈ 231 µM) | 125 (≈ 231 µM) | 250 (≈ 462 µM) | 125 (≈ 231 µM) | 250 (≈ 462 µM) | 250 (≈ 462 µM) | 125 (≈ 231 µM) | 125 (≈ 231 µM) | – | – | – | – | – | –
O=C(O)c1cn(-c2ccc(F)cc2F)c2nc(Sc3nc4cc(Cl)ccc4[nH]3)c(F)cc2c1=O | – | 7.8 (≈ 15.5 µM) | 15.6 (≈ 31 µM) | 15.6 (≈ 31 µM) | 31.2 (≈ 62.1 µM) | 31.2 (≈ 62.1 µM) | 31.2 (≈ 62.1 µM) | 15.6 (≈ 31 µM) | 31.2 (≈ 62.1 µM) | – | – | – | – | – | –
CCOC(=O)c1cn(-c2ccc(F)cc2F)c2nc(Sc3nc4cc(C)ccc4[nH]3)c(F)cc2c1=O | – | 62.5 (≈ 122 µM) | 250 (≈ 490 µM) | 125 (≈ 245 µM) | 125 (≈ 245 µM) | 125 (≈ 245 µM) | 250 (≈ 490 µM) | 125 (≈ 245 µM) | 62.5 (≈ 122 µM) | – | – | – | – | – | –
CCOC(=O)c1cn(-c2ccc(F)cc2F)c2nc(Sc3nc4cc(Cl)ccc4[nH]3)c(F)cc2c1=O | – | 62.5 (≈ 118 µM) | 125 (≈ 235 µM) | 62.5 (≈ 118 µM) | 125 (≈ 235 µM) | 125 (≈ 235 µM) | 125 (≈ 235 µM) | 62.5 (≈ 118 µM) | 125 (≈ 235 µM) | – | – | – | – | – | –

More lines, main results first:

inhibition [1] | MIC90 (Staphylococcus aureus [2]) [µg/mL] | MIC90 (Escherichia coli [3]) [µg/mL] | MIC90 (Escherichia coli [4]) [µg/mL] | MIC90 (Klebsiella pneumoniae) [µg/mL] | MIC90 (Enterococcus faecalis [5]) [µg/mL] | MIC90 (Enterococcus faecalis [6]) [µg/mL] | MIC90 (Listeria monocytogenes) [µg/mL] | MIC90 (Pseudomonas aeruginosa) [µg/mL] | inhibition [10] | SMILES | Activity (Staphylococcus aureus [7]) | IC50 (NIH3T3) [µg/mL] | selectivity ratio [8] | selectivity ratio [9] | selectivity ratio [11]
Active | ≤ 1.95 | ≤ 1.95 | ≤ 1.95 | ≤ 1.95 | ≤ 1.95 | ≤ 1.95 | ≤ 1.95 | ≤ 1.95 | – | N[C@@H]1[C@H]2CN(c3nc4c(cc3F)c(=O)c(C(=O)O)cn4-c3ccc(F)cc3F)C[C@@H]12 [TROVAFLOXACIN] | Active | 244 (≈ 587 µM) | – | – | –
– | ≤ 1.95 | ≤ 1.95 | ≤ 1.95 | ≤ 1.95 | ≤ 1.95 | ≤ 1.95 | 3.9 (≈ 11.8 µM) | ≤ 1.95 | – | O=C(O)c1cn(C2CC2)c2cc(N3CCNCC3)c(F)cc2c1=O [CIPROFLOXACIN] | Active | 306 (≈ 923 µM) | – | – | –
– | 7.8 (≈ 16.7 µM) | 15.6 (≈ 33.3 µM) | 15.6 (≈ 33.3 µM) | 31.2 (≈ 66.7 µM) | 15.6 (≈ 33.3 µM) | 31.2 (≈ 66.7 µM) | 31.2 (≈ 66.7 µM) | 31.2 (≈ 66.7 µM) | – | O=C(O)c1cn(-c2ccc(F)cc2F)c2nc(Sc3nc4ccccc4[nH]3)c(F)cc2c1=O | – | – | – | – | –
– | 3.9 (≈ 8.08 µM) | 3.9 (≈ 8.08 µM) | 7.8 (≈ 16.2 µM) | 31.2 (≈ 64.8 µM) | 31.2 (≈ 64.8 µM) | 31.2 (≈ 64.8 µM) | 31.2 (≈ 64.8 µM) | 15.6 (≈ 32.3 µM) | – | Cc1ccc2[nH]c(Sc3nc4c(cc3F)c(=O)c(C(=O)O)cn4-c3ccc(F)cc3F)nc2c1 | – | – | – | – | –
Active | ≤ 1.95 | ≤ 1.95 | ≤ 1.95 | 3.9 (≈ 9.72 µM) | ≤ 1.95 | ≤ 1.95 | 3.9 (≈ 9.72 µM) | 3.9 (≈ 9.72 µM) | – | COc1c(N2C[C@@H]3CCCN[C@@H]3C2)c(F)cc2c(=O)c(C(=O)O)cn(C3CC3)c12 [MOXIFLOXACIN] | – | 380 (≈ 946 µM) | – | – | –
– | 1.95 (≈ 3.8 µM) | 3.9 (≈ 7.6 µM) | 3.9 (≈ 7.6 µM) | 15.6 (≈ 30.4 µM) | 7.8 (≈ 15.2 µM) | 15.6 (≈ 30.4 µM) | 15.6 (≈ 30.4 µM) | 15.6 (≈ 30.4 µM) | Dose-dependent effect | O=C(O)c1cn(-c2ccc(F)cc2F)c2nc(Sc3nc4cc([N+](=O)[O-])ccc4[nH]3)c(F)cc2c1=O | Active | 122 (≈ 237 µM) | 8 | 8 | 8
